# In PMC3050579 (Molecular cell, 2009):
# Where no end group is shown, it is not given here.
# T1: Ube2g2 (Homo sapiens, UniProt P60604)
# T1 sequence (P60604 1-165): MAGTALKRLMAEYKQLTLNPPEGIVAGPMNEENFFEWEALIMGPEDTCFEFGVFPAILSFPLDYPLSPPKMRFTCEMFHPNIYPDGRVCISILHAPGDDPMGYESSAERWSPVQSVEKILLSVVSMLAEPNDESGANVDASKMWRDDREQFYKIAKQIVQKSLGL
# T2: Ube2g2:G2BR complex (Homo sapiens, UniProt P60604+Q9UKV5)
# T2 sequence (P60604 1-165): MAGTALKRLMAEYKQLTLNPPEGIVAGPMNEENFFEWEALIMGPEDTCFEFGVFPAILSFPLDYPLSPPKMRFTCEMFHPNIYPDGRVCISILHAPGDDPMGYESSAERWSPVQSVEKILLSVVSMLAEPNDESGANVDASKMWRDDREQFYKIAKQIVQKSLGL
# T2 sequence (Q9UKV5 574-600 partner limits assumed): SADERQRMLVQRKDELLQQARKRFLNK
# T3: Ube2g2:G2BR complex ( | human, UniProt P60604 1-165; Q9UKV5 574-600)
# T3 sequence 1: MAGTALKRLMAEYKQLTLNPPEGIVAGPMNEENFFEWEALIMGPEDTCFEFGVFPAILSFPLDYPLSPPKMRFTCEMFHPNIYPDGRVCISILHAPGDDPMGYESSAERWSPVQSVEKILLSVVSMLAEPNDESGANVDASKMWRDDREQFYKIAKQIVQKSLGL
# T3 sequence 2: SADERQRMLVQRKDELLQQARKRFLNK
# B1: G2BR peptide (Ube2g2 binding region of gp78, amino acids 574-600) (peptide, UniProt Q9UKV5 574-600, looked up)
# peptide: SADERQRMLVQRKDELLQQARKRFLNK
# B2: Ube2g2 (enzyme)
# chain: MAGTALKRLMAEYKQLTLNPPEGIVAGPMNEENFFEWEALIMGPEDTCFEFGVFPAILSFPLDYPLSPPKMRFTCEMFHPNIYPDGRVCISILHAPGDDPMGYESSAERWSPVQSVEKILLSVVSMLAEPNDESGANVDASKMWRDDREQFYKIAKQIVQKSLGL
# Columns and labels:
# Ube2g2 [1] = target: Ube2g2 (UniProt P60604); assay: NMR titration
# Ube2g2 [2] = target: Ube2g2 (UniProt P60604); assay: ITC
# Ub-GFP-His6 = assay: Ubiquitylation of Ub-GFP-His6 by gp78 cytoplasmic domain constructs; format: biochemical; conditions: ~500 nM Ub-GFP-His6, Flag-tagged ubiquitin
# Summary of the method: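 Purified, bacterially expressed Ub-GFP-His6 (~500 nM) served as substrate for glutathione Sepharose-bound GST-gp78 lacking aa 577-643. Reactions were stopped with 2% SDS (final). After 10 min, samples were diluted to 0.1% SDS with 8 M urea in 50 mM Tris pH 7.4. Substrate was recovered on Ni2+ beads, washed, eluted and resolved by SDS-PAGE. In controls, substrate was added after termination; some reactions ran 60 min.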
# GST-gp78CΔ577-643 = assay: Autoubiquitylation of GST-gp78CΔ577-643 with Ube2g2; format: biochemical, human; conditions: GST-gp78CΔ577-643, bead-bound, Ube2g2, E1; anti-ubiquitin immunoblot
# Summary of the method: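 Glutathione Sepharose-bound GST fusion of the gp78 cytoplasmic tail truncated at aa 577, at the start of the G2BR, is incubated 90 min with Ube2g2 and E1, with or without synthetic or recombinant G2BR-derived peptides added in trans. After washing, ubiquitylated bead-bound material is resolved by SDS-PAGE and immunoblotted with anti-ubiquitin.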
# Ube2g2Δ96-108 [3] = assay: Binding of G2BR to Ube2g2Δ96-108
# Ube2g2:RING finger = assay: Fraction of Ube2g2 bound to gp78 RING finger in discharge reactions; format: binding; conditions: 8 μM gp78 RING finger, peptide 4 μM
# Ube2g2 [4] = target: T1, Ube2g2; assay: ITC of Ube2g2 with G2BR peptides; format: binding
# Ube2g2:G2BR complex [5] = target: T2, Ube2g2:G2BR complex; assay: NMR titration of Ube2g2:G2BR complex with gp78 RING finger; format: binding; conditions: for NMR Exchange timescale: Ube2g2:G2BR complex, pH 7.5, 25°C
# Summary of the method: (§1)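 Purified gp78 RING finger is titrated into free Ube2g2 or the Ube2g2:G2BR complex in 50 mM Tris, 2 mM TCEP, pH 7.5, at 25°C, using 600 and 800 MHz spectrometers. Shifts of Ube2g2 peaks from free toward bound positions are followed. Kd comes from fitting peak positions against ligand:protein concentration.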
# Ube2g2Δ96-108 [6] = assay: Ubiquitin loading of Ube2g2Δ96-108; format: biochemical; conditions: Ube2g2Δ96-108, printed 'almost 75%'; 4 μM G2BR, 30°C
# gp78 RING finger = assay: Binding of G2BR to gp78 RING finger; parameters: species or system human; conditions: in the gp78 RING finger:Ube2g2:G2BR complex, separate binding experiments
# UbcH5B = assay: Ubiquitylation by HsHRD1, Trc8 and GST-gp78CΔ577-643 with UbcH5B as E2; format: biochemical; conditions: HsHRD1, Trc8 and GST-gp78CΔ577-643, UbcH5B as E2, G2BR added
# Summary of the method: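 GST fusions of the HsHRD1 or Trc8 cytoplasmic tails, or of truncated gp78, were bound to glutathione Sepharose. They were incubated 90 min with E1 and the indicated E2, with or without the indicated peptides. Beads were then washed, and bead-bound ubiquitylated material was resolved by SDS-PAGE and immunoblotted with anti-ubiquitin.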
# Ube2g2 [7] = target: T1, Ube2g2; assay: NMR titration of Ube2g2 with G2BR peptides; format: binding; conditions: peptide with Ube2g2, 50 mM Tris, 2 mM TCEP, pH 7.5, 25°C
# Summary of the method: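 Samples are in 50 mM Tris, 2 mM TCEP, pH 7.5, run at 25°C on 600 and 800 MHz spectrometers with triple-resonance cryoprobes. G2BR peptide is titrated into Ube2g2 and chemical shift perturbations of Ube2g2 resonances are mapped, backed by intermolecular NOESY, to define the binding surface.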
# Ube2g2 [8] = target: T1, Ube2g2; assay: Ubiquitin loading of Ube2g2; format: biochemical
# Ube2g2:G2BRΔN complex = Ube2g2:G2BRΔN complex (UniProt P60604); assay: NMR titration
# UbcH5C = conditions: ref Brzovic et al., 2006; cited from earlier work
# Ube2g2 [9] = target: B2; assay: ITC
# Ube2g2 [10] = target: B2; assay: ITC; remark: listed apart in the source
# Ube2g2 [11] = target: B2; assay: NMR titration
# Ube2g2:G2BRΔN = assay: NMR titration of Ube2g2:G2BRΔN complex with gp78 RING finger; format: binding; conditions: Ube2g2 in presence of G2BRΔN, pH 7.5, 25°C
# Summary of the method: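 For the NMR titration, samples were in 50 mM Tris, 2 mM TCEP, pH 7.5, at 25°C, on 600 and 800 MHz spectrometers with cryoprobes. gp78 RING finger was added stepwise, and Ube2g2 peak shifts from the free toward the bound position were followed. Kd was obtained by fitting peak positions against ligand:protein concentration ratio.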
# Ube2g2 [12] = target: B2; assay: NMR titration; remark: listed apart in the source
# Ube2g2:G2BR complex [13] = target: T3, Ube2g2:G2BR complex; assay: NMR titration
# Ube2g2~Ub = Ube2g2~Ub (Homo sapiens, UniProt P60604); assay: Discharge of ubiquitin from Ube2g2~Ub; format: biochemical; conditions: 8 μM gp78 RING finger, Ub 80 μM, 50 mM Tris pH 7.4, 25°C
# Ube2g2 [14] = target: T1, Ube2g2; assay: NMR titration of Ube2g2 with gp78 RING finger; format: binding; conditions: Ube2g2 without G2BR, pH 7.5, 25°C
# Summary of the method: as §1
# [15] = target: B1; assay: NMR titration
molecule,measurement,setting,value
G2BRΔC (peptide),Kd,Ube2g2 [1],192 µM
G2BRΔN (peptide),Kd,Ube2g2 [2],0.74 µM
same,dH,Ube2g2 [2],-2.34 kcal/mol
SADERQRMLVQRKDELLQQARKRFLNK [G2BR],effect of G2BR on ubiquitylation of Ub-GFP-His6 by GST-gp78CΔ577-643,Ub-GFP-His6,substantially increased
same,effect of peptide in trans on ubiquitylation of truncated gp78,GST-gp78CΔ577-643,marked increase in ubiquitylation of truncated gp78
same,G2BR binding to Ube2g2Δ96-108,Ube2g2Δ96-108 [3],G2BR binding was retained
same,Ube2g2 bound (Ube2g2:RING finger),Ube2g2:RING finger,> 50%
same,ΔG (free energy change),"Ube2g2 [4]; ITC, 25°C",-10.45 kcal/mol
same,ΔH,"Ube2g2 [4]; ITC, 25°C",-56.3(±0.01) kJ mol^-1
same,ΔS,"Ube2g2 [4]; ITC, 25°C",-41.8(±0.04) J K^-1 mol^-1T^-1
same,higher affinity for Ube2g2 of G2BR than of ubiquitin,Ube2g2 [4]; versus ubiquitin (~300 μM),"over 10,000 fold"
same,increase in affinity between the E2 and RING finger caused by G2BR binding,"Ube2g2:G2BR complex [5]; Ube2g2:G2BR versus Ube2g2, abstract",~ 50 fold
same,decrease of the G2BR effect on ubiquitin loading by deletion of aa 96-108,Ube2g2Δ96-108 [6],~75%
same,RING finger - G2BR direct interaction,gp78 RING finger,do not directly interact
same,effect on ubiquitylation with UbcH5B,UbcH5B,not increased
same,NMR Exchange timescale,Ube2g2 [7],slow exchange and slow
same,E2 loading with ubiquitin,"Ube2g2 [8]; 12°C, with G2BR",almost no detectable loading
same,effect on rate of E2 loading with ubiquitin,"Ube2g2 [8]; 30°C, 4 μM (saturating) peptide, 100 nM E1, Ub K0, versus Scr, average of two experiments",marked decrease in the rate of E2 loading
same,formation of Ube2g2~Ub,Ube2g2 [8]; in presence of G2BR (discussion),substantial delay in formation of Ube2g2~Ub
gp78 RING finger (aa 313-380) (from UniProt Q9UKV5 313-380) (domain or fragment),Kd,Ube2g2:G2BRΔN complex,29 µM
ubiquitin,Kd,UbcH5C,~300 µM
B1,Kd,Ube2g2 [9],0.021 ± 0.004 µM
same,dH,Ube2g2 [9],-13.456 ± 0.00239 kcal/mol
same,stoichiometry N,Ube2g2 [10],1
same,Kd,Ube2g2 [11],< 1 µM
"gp78 RING finger (aa 313-380) (domain or fragment, human, UniProt Q9UKV5 313-380, looked up) KNYLRVVGNMEARFAVATPEELAVNNDDCAICWDSMQAARKLPCGHLFHNSCLRSWLEQDTSCPTCRM",Kd,"Ube2g2:G2BRΔN; 50 mM Tris, 2 mM TCEP",29 µM
same,NMR Exchange timescale,Ube2g2:G2BRΔN,fast
same,Kd,Ube2g2 [12],144 ± 10 µM
same,Kd,Ube2g2:G2BR complex [13],3 ± 1 µM
same,NMR Exchange timescale,Ube2g2:G2BR complex [5],fast exchange
same,NMR Exchange timescale,Ube2g2:G2BR complex [5]; listed as gp78-RING,fast
same,decrease of Kd of gp78 RING finger for Ube2g2 in presence of G2BR,Ube2g2:G2BR complex [5]; Ube2g2:G2BR versus Ube2g2,~ 48 fold
same,loss of Ub-bound Ube2g2,Ube2g2~Ub,markedly accelerated
same,NMR Exchange timescale,Ube2g2 [14],fast exchange
same,NMR Exchange timescale,Ube2g2 [14]; listed as gp78-RING,fast
B2,stoichiometry N,[15],1
